Compound activity: PubChem BioAssay, several laboratories
Most compounds without a hit are left out; they make up all but 2.9% or so of the library.
hiPSC survival = enhancers of single-cell hiPSC survival, primary screen, ATPlite luminescence; 100% = ROCK inhibitor wells, 0% = DMSO; survival enhancement, % at 20 µM; 360,000 compounds, 0.044% hits; AID 602274, 2012; in the data active = survival enhancement above about 18%;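 also: cells exposed to compounds for 16 hours before the ATP read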
T cruzi repl = inhibitors of intracellular T. cruzi growth, primary screen, luminescence, NIH3T3 host cells | T. cruzi beta-gal in NIH3T3, 90 h | inhibition, % (test concentration not listed) | 300,000 compounds, 1.4% hits | AID 1885, 2009;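 active = mean inhibition across valid replicates above about 55%, limit read from the data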;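 also: signal also drops with host cell toxicity which is not excluded here; 0% = plate median of DMSO wells and 100% = zero luminescence signal; higher percent means less beta-gal luminescence so fewer parasites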
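compound dosing = single 50 nL compound addition per well in DMSO | material = NIH/3T3 host cells with β-galactosidase reporter T. cruzi | input = 5,000 host fibroblasts per well | timing = ≥90 h infection period, 3 h prior cell attachment | read-out basis = percent inhibition of parasite-derived β-gal signal | detection = GalScreen β-gal luminescence, detergent lysis, 60 min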
TAG inh = inhibitors of triacylglycerol accumulation, primary screen, cell-based, uHTS, fluorescence, H9c2 | H9c2 cells, Nile Red lipid (TAG) fluorescence; cells loaded with 200 µM oleic acid | inhibition, % at 12.5 µM | 230,000 compounds, 0.66% hits;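 active = pattern-corrected inhibition of lipid staining of at least 50% with the nuclear-stain viability signal not falling by more than 50%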;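 also: 0% = DMSO wells and 100% = triacsin C control wells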
beta cell repl = inducers of MIN6 beta-cell proliferation, primary screen, ATP luminescence, uHTS | 330,000 compounds, 0.29% hits | AID 2380, 2010 | MIN6 cells proliferation, ATPlite luminescence, 48 h; cells starved in 0.2% serum; 100% = growth in 10% serum | proliferation, % at 10 µM;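 active = compounds whose signal lies at least 3.5 SD above the mean of all wells on their plate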;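 also: 0% = DMSO-treated cells in low-serum medium and 100% = 10% serum control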
PG9 binder = binders of HIV-1 gp120 antibody PG9, primary screen, biochemical, TR-FRET. TR-FRET gp120-PG9 antibody binding. 360,000 compounds, 0.43% hits. AID 624416, 2012. HIV-1 gp120 / PG9 antibody interaction. inhibition, % at 6.7 µM; in the data active = inhibition above about 8.5%
NR1D1 modulator = modulators of Rev-erb alpha DNA binding, primary screen, biochemical, FITC-DNA, fluorescence polarization, uHTS; 370,000 compounds, 0.79% hits; Nuclear receptor subfamily 1 group D member 1 (Homo sapiens), P20393; AID 1259318, 2017; Rev-erbα–FITC-DNA binding, 90 min; activity, % at 10 µM;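 active = activity above about 14%, limit read from the data; passing the limit was not always enough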;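 also: 0% = DMSO wells with 35 nM protein and 100% = DMSO wells with 750 nM protein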
Target sequence (P20393 whole entry, looked up): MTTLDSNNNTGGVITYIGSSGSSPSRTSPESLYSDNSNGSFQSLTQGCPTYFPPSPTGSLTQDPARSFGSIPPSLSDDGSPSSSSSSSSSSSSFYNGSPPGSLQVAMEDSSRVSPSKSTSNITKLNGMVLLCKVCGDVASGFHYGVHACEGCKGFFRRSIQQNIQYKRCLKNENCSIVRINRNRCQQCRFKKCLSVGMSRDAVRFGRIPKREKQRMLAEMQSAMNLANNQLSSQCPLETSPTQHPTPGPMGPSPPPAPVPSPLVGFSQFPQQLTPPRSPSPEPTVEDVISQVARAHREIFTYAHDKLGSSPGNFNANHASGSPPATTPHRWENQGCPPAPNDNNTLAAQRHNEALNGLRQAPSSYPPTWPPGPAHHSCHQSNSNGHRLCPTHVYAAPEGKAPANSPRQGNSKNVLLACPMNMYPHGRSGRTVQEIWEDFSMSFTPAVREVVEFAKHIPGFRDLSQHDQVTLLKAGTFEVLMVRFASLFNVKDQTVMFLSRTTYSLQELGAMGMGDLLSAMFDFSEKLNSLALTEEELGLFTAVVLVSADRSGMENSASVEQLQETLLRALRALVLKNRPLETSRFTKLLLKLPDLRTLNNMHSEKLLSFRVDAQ
Starred values were filed as active, the others as inactive; x = no result given.

SMILES	hiPSC survival	T cruzi repl	TAG inh	beta cell repl	PG9 binder	NR1D1 modulator
CC1(C)C2CC=C(/C=N/n3cnnc3)C1C2 (centres undefined)	9	-15	x	-2	1	-1
O=C(/C(=C/O)N=Nc1ccccc1)c1cccs1	0	17	18	3	-3	0
CS(=O)(=O)N1CCc2cc(-c3csc(NC(=O)Cc4ccccc4)n3)ccc21	3	55*	x	-2	-1	3
CC12CN3CC(C)(CN(C1)C3c1ccc([N+](=O)[O-])o1)C2=O (centres undefined)	-1	80*	5	-2	0	-1
COc1ccc(C2c3ccc4ccccc4c3Oc3ncn(CCO)c(=N)c32)cc1 (centres undefined)	0	5	x	-5	x	x
COc1ccc(Nc2nc(Nc3ccc(OC)cc3)nc(-n3[nH]c(=O)c(C)c3C)n2)cc1	0	15	57*	-4	-4	5
Cc1cc(C(=O)NCc2ccc3c(c2)OCO3)ccc1[N+](=O)[O-]	2	5	x	0	-1	0
CCCc1nc2sc3c(=O)[nH]cnc3c2c2c1CCCC2	x	3	x	1	2	19
NC(=O)C1(N2CCCCC2)CCN(c2nc(-c3ccc(Br)cc3)cs2)CC1	0	60*	x	-5	-2	-9
C/C(Cn1cnc([N+](=O)[O-])n1)=N\NC(=O)c1ccc(O)cc1O	0	55*	6	-4	-2	3
COc1ccc(CNC(=O)c2c(C)oc3c2C(=O)c2ccccc2C3=O)cc1	-3	39	101*	-6	1	10
COc1ccc(C(=O)NC(=S)N(C)C2CCCCC2)cc1Br	0	60*	-15	-5	1	-5
Cc1nnsc1C(=O)Nc1ccc(Cl)cc1	2	3	x	0	-1	-3
Cc1ccc(C(=O)OCC(=O)N2CCC(c3ccccc3)=N2)c(C)c1	0	-2	-25	3	-1	-1
Cc1cccc(-c2oc(C)c(C)[n+]2[O-])c1	2	-5	x	-2	0	4
O=C(Nc1ccncc1)c1ccc2c(c1)C(=O)N(CC1CCCO1)C2=O (centres undefined)	1	-26	x	0	-2	4
CCOC(=O)c1cc(C#N)c(N2CCN(C)CC2)nc1-c1ccccc1	-1	57*	4	4	0	0
CN(C1CCCCC1)S(=O)(=O)c1ccc(NC(=S)NC(=O)c2cccs2)cc1	-1	36	x	-7	-1	0
O=C(CSc1nc(O)cc(=O)n1-c1ccccc1)c1ccc(Br)cc1	-1	-2	-1	-3	-2	-4
CC(C)Oc1cccc(C(=O)C2CCCN(Cc3cnc(N4CCCC4)s3)C2)c1 (centres undefined)	-1	82*	11	-4	-2	-2
Cc1ccc(-c2nn3c(C)nnc3s2)cc1NC(=O)c1ccc(-c2cccc(Cl)c2)o1	6	22	38	-3	-2	-8
CC(=O)c1cc2c(cc1NC(=O)CN1CCN(c3cccc(C(F)(F)F)c3)CC1)OCO2	-1	32	x	-1	2	-1
CN1CCN(NC(=O)c2cc([N+](=O)[O-])cc([N+](=O)[O-])c2)CC1	-3	70*	x	-1	-3	-2
Cc1ccc(Nc2nc(N)c([N+](=O)[O-])c(N3CCCC(C)C3)n2)cc1C (centres undefined)	2	9	x	-5	-1	-2
Cc1c(C(=O)Nc2ccc(Cl)cc2)c2ccccn2c1CCc1ccncc1	-3	63*	x	-3	-2	5
